# Reference: PubChem BioAssay AID463079 (The Scripps Research Institute Molecular Screening Center, 2010)
# Hit rate of the full screen: of about 330,000 compounds, about 2,000 (0.61%) were called active. The entries come from a sample that favours actives as a whole. A number with no mark means an inactive call.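 How the source made its calls: active means inhibition above that plate's mean sample inhibition plus 3 SD (cut at about 26% in these data); inactive means the rest.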
# Experiment: ATP-evoked calcium signal inhibitors, parental CHO, primary screen, counter-screen for OX1R antagonist project, cell-based, fluorescence, Fluo-8 calcium dye (AID 463079);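 further: 0% = ATP-challenged DMSO wells and 100% = DMSO wells without ATP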
# Conditions: parental CHO-K1, ATP-induced calcium, Fluo-8 fluorescence; at 5.6 µM; active compounds read high
# Summary of the method: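 Test system: untransfected parental CHO cell line. Compound: one dose, 5.6 µM nominal. Detection: intracellular calcium via Fluo-8 no-wash fluorescent dye. Measure: % inhibition. Benchmarks: ATP-challenged DMSO wells low, unchallenged DMSO wells high.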
row,SMILES,inhibition
1,CCOC(=O)CC1C(=O)NCCN1c1nc2c(C)cccn2c(=O)c1/C=C1\SC(=S)N(C(C)CC)C1=O (stereo unspecified),54.2% (active)
2,O=C(Nc1cccc(Br)c1)c1ccc2snnc2c1,17.8%
3,CC(C)c1nnc(NC(=O)COC(=O)/C=C/c2ccc([N+](=O)[O-])cc2)s1,-9.22%
4,Cc1cccc(NC(=O)C2CC(=O)OC23CCCC3)c1 (stereo unspecified),-13.3%
5,Cc1cc(C)c(-c2c(O)c3ccccc3n(C)c2=O)c(C)c1,-6.96%
6,COc1ccc(CCNC(=O)CN(C)S(=O)(=O)c2ccc3nc(C)sc3c2)cc1OC,-5.92%
7,CCN(CC)C(=O)[C@H]1C[C@H](CC(=O)NCC23CC4CC(CC(C4)C2)C3)C(=O)N2CCc3c([nH]c4cc(CCC(=O)N(C)C)ccc34)[C@]12C,-25.6%
8,c1ccc(-c2cc3c(NCC4COc5ccccc5O4)ncnc3s2)cc1 (stereo unspecified),2.37%
9,COC(=O)Nc1ncc(CN2CCCCC2)s1,0.87%
10,CN(C(=O)CN(CCO)CC(=O)N(C)C(C)(C)Cc1ccccc1)C(C)(C)Cc1ccccc1,52.8% (active)
11,CC(=O)NCC(=O)NC1CCCc2c1cnn2-c1ccccc1F (stereo unspecified),10.8%
12,CC(=O)c1c(C)oc2ccc(NS(=O)(=O)c3ccc(C(=O)O)cc3)cc12,7.03%
13,O=C1C=C(c2cccc(Cl)c2)C[C@@H](c2ccc(F)cc2)C1,-24%
14,Cc1ccc(NS(=O)(=O)c2ccc(C(C)(C)C)cc2)cn1,-3.3%
15,Cc1ccc(S(=O)(=O)NC(=O)Nc2nc(-c3ccc(F)c(F)c3)cs2)cc1,13.3%
16,Cc1cc(C)c(C)c(S(=O)(=O)Nc2cccnc2)c1C,-11.2%
17,CC1(C)CC(N2CCN(C(c3ccccc3)c3ccccc3)CC2)=CC(=[N+]2CCCCC2)C1,29.5% (active)
18,COc1ccc(S(=O)(=O)N(C)CC(=O)N2CCCC2)cc1,0.64%
19,O=S(=O)(c1ccc(Cl)s1)N1CCC2(CC1)OCCO2,-9.61%
20,COc1ccc(C(=O)OCC(=O)c2cc(C)n(CC3CCCO3)c2C)cc1[N+](=O)[O-] (stereo unspecified),-4.71%
21,CC(=O)Nc1ccccc1Sc1ccc2c3c(cccc13)C(=O)N(c1ccc(C)cc1)C2=O,-4.4%
22,CCOC(=O)c1sc(NC(=O)CSc2nc(C)cc(C(F)(F)F)n2)c(C#N)c1C,4.56%
23,O=C1c2ccccc2C(=O)N1CCC#Cc1ccc2cc(C3(O)CCCCC3)oc(=O)c2c1,-14.2%

row,SMILES,inhibition
1,O=C1CC(N2CCN(C(c3ccccc3)c3ccccc3)CC2)C(=O)N1 (stereo unspecified),-12.9%
2,C/C(=N\NC(=O)Cc1ccccc1[N+](=O)[O-])c1cccnc1,-2.78%
3,CC(NS(=O)(=O)c1ccccc1)c1n[nH]c(=S)n1-c1ccccc1 (stereo unspecified),9.34%
4,CCOC(=O)C1CCN(CC(=O)Nc2ccc(OC)c(S(=O)(=O)N3CCCCC3)c2)CC1,-13.3%
5,c1ccc2c(c1)OCC(CNc1ncnc3nc[nH]c13)O2 (stereo unspecified),76% (active)
6,O=C(CN1CCN(S(=O)(=O)c2cc(Cl)ccc2Cl)CC1)c1ccc(O)c(O)c1,-11.1%
7,CSc1nsc(NC(=O)Nc2ccccc2)n1,18.8%
8,CCSc1nsc(NC(=O)Nc2cccc(C(C)=O)c2)n1,66.5% (active)
9,CC[C@]1(C(=O)OC)[C@H]2C(=O)N(Cc3ccccc3)C(=O)[C@H]2[C@H]2CN=C(SCc3ccc(C#N)cc3)N21,-26.6%
10,CCN1/C(=C\c2ccc3ccccc3[n+]2CC)Sc2cc(C)ccc21,79.6% (active)
11,CC1(NC(=O)CCS(=O)(=O)c2ccc(Cl)cc2)CCS(=O)(=O)C1 (stereo unspecified),-11.8%
12,O=C(O)c1ccc2c3c(cccc13)C(=O)N(OS(=O)(=O)c1ccccc1)C2=O,-10.1%
13,CCOc1cccc(C(=O)Nc2nnc(-c3cccs3)s2)c1,-10.2%
14,C=CCSc1nnc(NC(=O)c2ccc(NC(C)=O)cc2)s1,-14.6%
15,CCC(=O)N1CCN(c2ccccc2NC(=O)COc2cccc(C)c2C)CC1,-26.9%
16,CC(C)c1cc(C(N)=O)c(NC(=O)c2cccc(COc3ccc(Br)cc3)c2)s1,-12.5%
17,CCOC(=O)CSc1nnc(CNc2ccc(F)cc2)o1,7.59%
18,COC(=O)CNS(=O)(=O)c1ccc(OC)cc1,4.49%
19,CCc1cc2c(=O)c(-c3ccon3)c(N)oc2cc1OC,-10.2%
20,Cc1ccccc1OCC(=O)Nc1ccc(N2CCN(C(=O)C(C)C)CC2)c(Cl)c1,29.7% (active)
21,CCN(CC)c1ccc(/C=N/NC(=O)c2cnccn2)c(O)c1,43.5% (active)
22,CCC(C)(C)NC(=O)C1c2ccccc2Oc2ccccc21,41.2% (active)
23,O=C(NCCN=C1NS(=O)(=O)c2ccccc21)c1ccc(S(=O)(=O)N2CCOCC2)cc1,-2.4%
